According to ChEMBL document CHEMBL1134608, “Nucleosides and nucleotides. 200. Reinvestigation of 5'-N-ethylcarboxamidoadenosine derivatives: structure-activity relationships for P(3) purinoceptor-like proteins” (J Med Chem, 2001):

Experiments:
[1] = molecular target: T1, Adenosine receptor A2b (Rattus norvegicus) (UniProt P29276); assay: Agonist activity as cAMP production in CHO cells expressing rat Adenosine A2B receptor at 100 uM; type: functional, cell-based
T1 sequence (whole entry): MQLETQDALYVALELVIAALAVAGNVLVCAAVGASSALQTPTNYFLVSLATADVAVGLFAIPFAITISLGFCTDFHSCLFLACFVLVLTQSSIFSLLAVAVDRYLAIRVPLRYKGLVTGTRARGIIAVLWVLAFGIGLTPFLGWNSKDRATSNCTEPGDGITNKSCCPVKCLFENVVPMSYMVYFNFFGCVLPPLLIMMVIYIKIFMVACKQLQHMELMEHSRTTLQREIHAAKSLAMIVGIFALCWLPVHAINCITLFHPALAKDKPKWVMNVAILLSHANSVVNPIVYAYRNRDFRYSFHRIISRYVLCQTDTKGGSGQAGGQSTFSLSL
Outline: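 Rat A2B receptor cDNA transfected into CHO cells; agonism read as cAMP production with test compound at 100 µM, given as percentage of NECA-induced activity.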

Adenosine receptor A1 = molecular target: T2, Adenosine receptor A1 (Rattus norvegicus, UniProt P25099); assay: Binding activity against Adenosine A1 receptor from rat brain membranes using [3H]8-cyclopentyl-1,3-dipropylxanthine (DPCPX)
T2 sequence (P25099 whole entry): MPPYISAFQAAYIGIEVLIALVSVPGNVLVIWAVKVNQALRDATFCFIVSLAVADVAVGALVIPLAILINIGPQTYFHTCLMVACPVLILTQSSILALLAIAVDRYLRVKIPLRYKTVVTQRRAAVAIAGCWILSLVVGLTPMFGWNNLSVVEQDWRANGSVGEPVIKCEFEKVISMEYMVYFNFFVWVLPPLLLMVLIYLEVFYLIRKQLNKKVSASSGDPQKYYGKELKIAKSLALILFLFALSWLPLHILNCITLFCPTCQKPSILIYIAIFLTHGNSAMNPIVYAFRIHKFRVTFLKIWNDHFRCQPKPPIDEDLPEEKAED

Adenosine receptor A2a = Adenosine receptor A2a (Rattus norvegicus, UniProt P30543); assay: Binding affinity for Adenosine A2A receptor in rat brain membranes using [3H]CGS-21680; type: cell membranes
Adenosine receptor A3 = molecular target: T3, Adenosine receptor A3 (Rattus norvegicus, UniProt P28647); assay: Binding affinity for adenosine A3 receptor in CHO cell membranes using [125I]IB-MECA
T3 sequence (P28647 whole entry): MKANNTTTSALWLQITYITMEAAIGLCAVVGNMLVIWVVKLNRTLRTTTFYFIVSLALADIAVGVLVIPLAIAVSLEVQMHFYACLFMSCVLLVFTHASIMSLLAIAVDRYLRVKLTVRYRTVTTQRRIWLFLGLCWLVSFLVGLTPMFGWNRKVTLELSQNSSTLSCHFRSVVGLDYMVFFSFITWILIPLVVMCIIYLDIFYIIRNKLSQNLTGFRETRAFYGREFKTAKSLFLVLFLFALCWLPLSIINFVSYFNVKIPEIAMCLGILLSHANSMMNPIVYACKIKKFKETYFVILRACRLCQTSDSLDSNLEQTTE

Rattus norvegicus [2] = species on record: Rattus norvegicus; assay: Ratio of affinity for A3 and P3LP receptors
Rattus norvegicus [3] = species on record: Rattus norvegicus; assay: Ratio of affinity for A1 AND P3LP receptor
Rattus norvegicus [4] = species on record: Rattus norvegicus; assay: Ratio of affinity for A2A and P3LP receptors

Adenosine receptor A2a, sequence (P30543 whole entry): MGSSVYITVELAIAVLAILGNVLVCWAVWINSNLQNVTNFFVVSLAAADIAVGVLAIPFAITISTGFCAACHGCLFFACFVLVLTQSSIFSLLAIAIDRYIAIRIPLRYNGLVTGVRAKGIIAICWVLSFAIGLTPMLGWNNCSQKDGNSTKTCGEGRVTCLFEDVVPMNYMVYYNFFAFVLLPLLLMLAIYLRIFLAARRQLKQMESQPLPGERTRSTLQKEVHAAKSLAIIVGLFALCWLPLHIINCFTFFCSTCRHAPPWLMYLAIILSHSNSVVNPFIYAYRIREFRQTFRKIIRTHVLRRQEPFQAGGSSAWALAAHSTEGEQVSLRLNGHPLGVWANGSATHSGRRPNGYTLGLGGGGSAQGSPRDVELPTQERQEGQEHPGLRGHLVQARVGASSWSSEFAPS

SMILES | Activity [1] | Ki (Adenosine receptor A1) [nM] | Ki (Adenosine receptor A2a) [nM] | Ki (Adenosine receptor A3) [nM] | Ratio (Rattus norvegicus [2]) | Ratio (Rattus norvegicus [3]) | Ratio (Rattus norvegicus [4])
CCNC(=O)[C@H]1O[C@@H](n2cnc3c(N)ncnc32)[C@H](O)[C@@H]1O | 100 | – | – | – | – | – | –
Nc1ncnc2c1ncn2[C@@H]1O[C@H](C(=O)NC2CCCCC2)[C@@H](O)[C@H]1O | 1.9% | 5020 | 2500 | 15100 | 830 | 275 | 137
CCCCCNC(=O)[C@H]1O[C@@H](n2cnc3c(N)ncnc32)[C@H](O)[C@@H]1O | 3.4% | 979 | 605 | 5560 | 456 | 80.2 | 49.6
C#CC(O)[C@H]1O[C@@H](n2cnc3c(N)ncnc32)[C@H](O)[C@@H]1O (some centres not stated) | 10% | 897 | 2110 | 310000 | 15500 | 44.9 | 105
